Arr AP2 block: inhibitors of beta-arrestin/AP2 binding, primary screen, biochemical, GPCR trafficking, flow cytometry. 340,000 compounds, 0.31% hits. beta-arrestin 1 C-terminal peptide binding to AP2 beta2-adaptin appendage (human). inhibition, % at 10 µM. FITC-arrestin peptide / GST-AP2 beads; AP2 beta2 appendage carries R879A mutation. AID 504490, 2011;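 active = inhibition above a set limit, near 3 SD of compounds lacking own fluorescence, cut at about 54% in these data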
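system = GST-tagged AP2 beta2-adaptin appendage (R879A) on 4 µm glutathione beads | reagent = FITC-labelled arrestin peptide probe, 50 nM final | schedule = compound with beads 12 min RT, then probe 1 h RT | signal = HyperCyt-sampled flow cytometry, FL1 channel, ex 488/em 535 nm | read-out = percent response from loss of bead-bound FITC fluorescence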
UHRF1 binding: UHRF1 methylated DNA binding inhibitors, primary screen, counter-screen for MBD2 inhibitor project, biochemical, TR-FRET, human UHRF1, single concentration | E3 ubiquitin-protein ligase UHRF1 (Homo sapiens), Q96T88 | UHRF1 binding to methylated oligo | inhibition, % at 4.4 µM | 370,000 compounds, 0.75% hits | AID 687016, 2013; in the data active = inhibition above about 21%;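 also: UHRF1 SRA domain binding a hemimethylated CpG hairpin DNA probe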
ABHD5 PLIN5 PPI: ABHD5-PLIN5 interaction inhibitors, primary screen, cell lysate, split luciferase complementation, luminescence; Perilipin-5 (Homo sapiens) + 1-acylglycerol-3-phosphate O-acyltransferase ABHD5 (Homo …; Split G. princeps luciferase complementation, 4 h; inhibition, % at 4 µM; 360,000 compounds, 0.78% hits; AID 602281, 2012;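 active = inhibition above the mean inhibition across every tested compound plus 3 SD, cut at about 22% in these data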
MBD2 DNA inh: inhibitors of MBD2 binding to methylated DNA, primary screen, biochemical, TR-FRET, DNA-binding domain, human; MBD2 binding to methylated oligonucleotide; AID 686964, 2013; inhibition, % at 4.4 µM; Methyl-CpG-binding domain protein 2 (Homo sapiens), Q9UBB5; 370,000 compounds, 0.31% hits; in the data active = inhibition above about 13%
Target sequence (Q9UBB5 whole entry, looked up, the tested form may be a part): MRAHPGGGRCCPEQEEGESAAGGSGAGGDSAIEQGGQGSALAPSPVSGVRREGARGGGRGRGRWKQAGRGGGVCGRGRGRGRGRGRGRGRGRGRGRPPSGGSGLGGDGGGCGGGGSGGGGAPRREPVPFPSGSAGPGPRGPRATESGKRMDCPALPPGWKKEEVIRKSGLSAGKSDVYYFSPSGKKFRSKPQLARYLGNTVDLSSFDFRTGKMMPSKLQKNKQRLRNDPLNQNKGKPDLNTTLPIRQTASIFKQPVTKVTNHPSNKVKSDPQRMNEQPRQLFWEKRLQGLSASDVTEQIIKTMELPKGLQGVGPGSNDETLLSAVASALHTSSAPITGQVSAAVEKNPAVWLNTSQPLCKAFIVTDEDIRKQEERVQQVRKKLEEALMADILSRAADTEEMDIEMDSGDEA
Rin1 Abl inh: inhibitors of Rin1-Abl protein binding, primary screen, biochemical, TR-FRET; Tyrosine-protein kinase ABL1 (Homo sapiens) + Ras and Rab interactor 1 (Homo sapiens), …; inhibition, % at 7.35 µM; 360,000 compounds, 0.4% hits; in the data active = inhibition above about 5%, passing the limit was not always enough
B2AR ag: beta2AR agonists driving receptor internalization, primary screen, cell-based, FAP fluorogen, flow cytometry | AID 504454, 2011 | Am2.2-beta2AR cells | 340,000 compounds, 0.43% hits | response, % (no concentration beside the values);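 active = response above a set limit, near 3 SD of response in nonfluorescent compounds, cut at about 42% in these data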
A number is an active result; 0 = inactive; - = no result shown. The list is not random: actives were taken first. Their share in the collection is about 2.5%.

SMILES	Arr AP2 block	UHRF1 binding	ABHD5 PLIN5 PPI	MBD2 DNA inh	Rin1 Abl inh	B2AR ag
COc1cc(NS(=O)(=O)c2ccc(NC(=S)NC(=O)/C=C/c3ccco3)cc2)ncn1	0	45	0	0	0	0
COC(=O)c1ccc(Cn2ccc3ccc(-c4ccc5ccn(Cc6ccc(OC)cc6)c5c4)cc32)cc1	-	0	-	0	-	-
O=C(NCc1ccccc1)OCCCN1C(=O)CCC12CCCCC2	-	0	-	0	-	-
C[C@@H]1/C=C/CC(=O)N[C@H](c2ccc3ccccc3c2)[C@H](C)/C=C/CC(=O)N[C@@H]1c1ccc2ccccc2c1	-	0	-	0	-	-
Cn1c2nc(=O)n(-c3ccccc3)c(=O)c-2nc2c1CCCC2	-	-	0	-	9.1	-
C#CCOCCOCCOCCNc1nc(N2CCN(C(=O)CCCCCCCCCCNC(=O)Cn3cc(CCCCCN)nn3)CC2)nc(N2CCN(C(=O)CCCCCCCCCCNC(=O)[C@H]([C@@H](C)CC)n3cc(CCCCN=C(N)N)nn3)CC2)n1	0	-	58	-	15	0
O=C(CCc1ccccc1)N1CCCC(Nc2ccc(F)cc2)C1 (centres undefined)	0	23	0	0	0	0
O=C(c1ccccc1)c1ccc2nc(-c3ccco3)c(-c3ccco3)nc2c1	0	0	28.6	0	0	0
C/C(=N\Nc1ccc(Cl)c(C(=O)O)c1)c1cc2ccccc2o1	0	30.9	0	0	0	0
CCCC1CCC2(CC1)CCC2OC(=S)Nc1ccccc1Br (centres undefined)	-	0	-	0	-	-
COc1ccc(CCN(C(=O)C(F)(F)F)C(C(=O)NC2CCCCC2)c2ccc(C)s2)cc1OC (centres undefined)	0	29	0	0	0	0
COc1ccc(OC)c(COC(=O)c2cccc(S(=O)(=O)N3CCCCC3)c2)c1	0	21	0	0	0	0
CCN1CCN(c2nc(N)c([N+](=O)[O-])c(Nc3ccc(C)c(C)c3)n2)CC1	0	0	0	0	0	62.5
O=C(CSc1nnc(-c2ccccn2)n1Cc1ccco1)c1ccc(-c2ccccc2)cc1	0	0	57	0	0	0
CCCC(=O)OC12CCCN(C1)/C(=C/c1cccc(OC)c1)C2 (centres undefined)	-	0	-	0	-	-
Cc1cc([N+](=O)[O-])ccc1NC(=O)CSc1nncn1-c1ccccn1	0	0	0	0	0	0
CC(OC(=O)Cc1c[nH]c2ccccc12)C(=O)NC1CCCCC1C (centres undefined)	0	23	0	0	0	0
COC(=O)C1CN(Cc2cn(CCOC(C)=O)nn2)CCS(=O)(=O)N1Cc1ccc(Cl)cc1 (centres undefined)	-	0	-	0	-	-
Cn1c(SCCc2ccccc2)nnc1-c1ccco1	-	0	-	0	-	-
Cc1ccc(-c2cc(C(=O)Nc3cccnc3)c3ccccc3n2)o1	0	0	0	0	0	0
NS(=O)(=O)c1ccc(N/N=C/c2cn(-c3ccccc3)nc2-c2ccccc2)c([N+](=O)[O-])c1	0	0	0	0	0	81
O=C(/C=C/c1ccco1)Nc1cccc(NC(=O)/C=C/c2ccco2)n1	0	21	0	0	0	0
COCCN=C1S/C(=C\c2cc(C)n(-c3ccc(F)cc3F)c2C)C(=O)N1C	-	0	-	0	-	-
Cn1c(=O)[nH]c(=O)c2c1nc(N(CCO)Cc1ccccc1)n2CCCc1ccccc1	0	0	0	0	0	0
CCOC(=O)c1ccc(NC(=O)CSc2nnc(SCc3cccc4ccccc34)s2)cc1	-	0	-	0	-	-
Cn1c2c(c(=O)n(C)c1=O)C(c1ccc(C(F)(F)F)cc1)CC(=O)N2 (centres undefined)	0	31	0	0	0	0
CCN(CC)C(=O)[C@H]1C[C@H](CC(=O)NCCC2=CCCCC2)C(=O)N2CCc3c([nH]c4cc(CCC(=O)N(C)C)ccc34)[C@]12C	0	0	0	0	0	0
CCN1Cc2nnn(Cc3ccc(C)cc3)c2-c2ccccc2S1(=O)=O	-	0	-	0	-	-
COc1ccc(C(=O)c2no[n+]([O-])c2C(=O)c2ccc(OC)cc2)cc1	0	0	0	0	0	44
CC(c1ccco1)N(C(=O)c1ccccc1NS(=O)(=O)c1cc([N+](=O)[O-])ccc1Cl)c1ccccn1 (centres undefined)	0	26	0	0	0	0
